Assay results pooled from the literature.
Protocols differ between the studies behind these lines.
Target: Wee1-like protein kinase (WEE1, Homo sapiens, UniProt P30291)

SMILES	read-out	technique	tested at	remaining binding [%]
O=C(Nc1c[nH]nc1C(=O)NC1CCNCC1)c1cc(F)cc(F)c1	binding	competition with immobilised ligand	1 µM	100
CN(C)c1ncc(F)c(-c2cnn3ncccc23)n1	binding	–	1 µM	100
C[C@@H](c1ccc(-n2cnc3c(N)ncnc32)cc1)N1CCc2nn(C)c(Cc3ccccc3)c2C1=O	binding	competition with immobilised ligand	0.1 µM	85
O=C1CCc2cc(Nc3cc(OC4CCOCC4)c([N+](=O)[O-])cc3Cl)ccc2N1	cell-free assay	competition with immobilised ligand	1 µM	99
Cc1cnc(Nc2ccc(C(=O)N3CCC(N4CCCC4)CC3)cc2)nc1-c1cc2ccccc2s1	binding	competition with immobilised ligand	1 µM	4.2
N[C@H]1CCN(c2nccc(-c3cnn4ncccc34)n2)C1	binding	–	1 µM	68
CNC(=O)[C@@H]1CC[C@@H](n2c(-c3ccc4cnccc4c3)nc3ccc(C(=O)NCc4cccc(C(N)=O)c4)cc32)C1	binding	competition with immobilised ligand	1 µM	98
O=C(NCc1ncc(C(F)(F)F)cc1Cl)c1ccc2c(c1)C1(CCS(=O)(=O)CC1)[C@@H](C1CC1)N2S(=O)(=O)c1ccc(F)cc1	cell-free assay	competition with immobilised ligand	1 µM	100
FC(F)(F)Oc1cccc(-c2cnc3ccc(-c4ccncc4)nn23)c1	binding	competition with immobilised ligand	5 µM	90
C=CC(=O)N1CCC(C(=O)NCC(=O)N2CCN(c3nc(-c4cnc(N)nc4C(F)F)nc(N4CCOCC4)n3)CC2)CC1	binding	competition with immobilised ligand	1 µM	89
COc1ccnn2ncc(-c3ccnc(N(C)C)n3)c12	binding	–	1 µM	100
CN(c1ccnc(CNc2nc(Nc3ccc4c(c3)CC(=O)N4)ncc2C(F)(F)F)n1)S(C)(=O)=O	cell-free assay	competition with immobilised ligand	1 µM	13
O=C(c1ccc(Nc2ncc(Cl)c(-c3ccc(Cl)s3)n2)cc1)N1CCC(N2CCCC2)CC1	binding	competition with immobilised ligand	1 µM	11
c1cnn2ncc(-c3ccnc(N4CCC45COC5)n3)c2c1	binding	–	1 µM	92
Cc1nccc(COC(=O)N2C[C@@H]3[C@@H](CNC(=O)c4ccc5[nH]nnc5c4)[C@@H]3C2)n1	cell-free assay	competition with immobilised ligand	1 µM	100
CN(C)c1nccc(-c2cnn3ncccc23)n1	binding	–	1 µM	80
O=C(O)[C@@H]1[C@@H](Cn2nnc3ccccc3c2=O)CC[C@H]1C(=O)c1ccc(OCCC2CCOCC2)cc1	cell-free assay	competition with immobilised ligand	1 µM	93
O=C(c1ccc(Nc2ncc(Cl)c(-c3cc4ccccc4s3)n2)cc1)N1CCC(N2CCCC2)CC1	binding	competition with immobilised ligand	1 µM	11
CCCOc1ccc([C@@H]2[C@@H](C(=O)O)[C@H](c3ccc4c(c3)OCO4)CN2CC(=O)Nc2c(CC)cccc2CC)cc1	cell-free assay	competition with immobilised ligand	1 µM	95
Nc1ncc2c(n1)-c1c([nH]c3ccc(C#CC4CC4)cc13)CCCC2	binding	competition with immobilised ligand	1 µM	87
FC(F)(F)c1ccc2c(c1)nc(-c1cccnc1)n2C1CC1	cell-free assay	competition with immobilised ligand	1 µM	93
C[C@@H]1CCN(c2nccc(-c3cnn4ncccc34)n2)C1	binding	–	1 µM	100
